The record followed here is ChEMBL document CHEMBL3085696, “Aurora isoform selectivity: design and synthesis of imidazo[4,5-b]pyridine derivatives as highly selective inhibitors of Aurora-A kinase in cells” (J Med Chem, 2013).

Structures are written as SMILES. Activity calls are given as the source filed them. The rule behind the calls is not given here.

Data set [1] addresses T1, Aurora kinase B (Homo sapiens, UniProt Q96GD4). Nature of the data set: Inhibition of full-length aurora-B (unknown origin) using 5FAMLRRASLG-CONH2 as substrate after 60 mins. The gist of the method: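 Full-length Aurora-B/INCENP complex (1 nM) incubated with 1.5 μM 5FAM-LRRASLG-CONH2 peptide and 15 μM ATP in Tris pH 7.4 buffer with NaCl, MgCl2, DTT, Tween 20. Runs 60 min at room temperature, then EDTA stop. Microfluidic mobility-shift readout of percent conversion. Duplicate 8-point curves, 0.25 pM–200 μM final. IC50 by four-parameter logistic fit.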

Data set [2] has as its target T2, Aurora kinase A (Homo sapiens, UniProt O14965).
T2 sequence (O14965 whole entry): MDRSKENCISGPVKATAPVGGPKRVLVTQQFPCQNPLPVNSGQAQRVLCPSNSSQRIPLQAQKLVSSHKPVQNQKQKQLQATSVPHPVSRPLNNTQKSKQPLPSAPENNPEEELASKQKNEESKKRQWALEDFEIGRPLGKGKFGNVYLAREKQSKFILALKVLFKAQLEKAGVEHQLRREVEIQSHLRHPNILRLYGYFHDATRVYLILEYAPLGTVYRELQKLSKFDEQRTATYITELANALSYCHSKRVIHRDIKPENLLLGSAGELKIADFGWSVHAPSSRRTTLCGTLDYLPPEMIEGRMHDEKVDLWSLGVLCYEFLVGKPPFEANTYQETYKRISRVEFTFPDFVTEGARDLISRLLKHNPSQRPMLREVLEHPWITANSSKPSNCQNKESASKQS
Nature of the data set: Inhibition of N-terminal HIS-tagged aurora-A (unknown origin) using 5FAM-LRRASLG-CONH2 as substrate after 60 mins. The procedure, abridged:
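Aurora-A (5 nM N-terminal His-tagged) incubated with 1.5 μM 5FAM-LRRASLG-CONH2 peptide and 20 μM ATP in 50 mM Tris pH 7.4, 200 mM NaCl, 5 mM MgCl2, 2 mM DTT, 0.1% Tween 20. Runs 60 min at room temperature; EDTA stop. Microfluidic separation of product from substrate. Duplicate 8-point curves, 0.25 pM–200 μM final, 1–2% DMSO. IC50 from four-parameter logistic fit.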

Data set [3] deals with T3, Aurora kinase A (Homo sapiens) (UniProt O14965).
T3 sequence (whole entry): T2 sequence (O14965 whole entry)
The note with it: HCT-116, 1.5 uM.

Data set [4] addresses Vascular endothelial growth factor receptor 1 (Homo sapiens) (UniProt P17948). Nature of the data set: Inhibition of VEGFR1 (unknown origin) at 1 uM. The gist of the method: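 110-kinase panel profiling, compounds tested at 1 μM, read as percent inhibition.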
The subject of data set [5] is HeLa. Nature of the data set: Selectivity ratio of IC50 for aurora-B-mediated histone H3 phosphorylation at S10 in human HeLa cells to IC50 for autophosphorylation of N-terminal Myc tagged aurora-A at T288 in human HeLa cells. It is filed as cell-based. The gist of the method: (§1)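 Cells transfected with Myc-tagged Aurora-A (wild type or T217E, L215R, R220K mutants) and treated with inhibitor concentrations for 2 h. Lysed in LDS buffer; SDS-type PAGE and western blot. Blots probed for P-T288 (Aurora-A autophosphorylation) and phospho-histone H3 S10 (Aurora-B substrate). Blots quantified; IC50 derived; ratio taken as H3 IC50 over T288 IC50.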

Data set [6] has as its target T1, Aurora kinase B. Conditions: HCT-116, 25 to 50 uM.
Data set [7] addresses T1, Aurora kinase B. Nature of the data set: Inhibition of N-terminal Myc tagged aurora-B-mediated histone H3 phosphorylation at S10 in human HeLa cells after 2 hrs. It is filed as cell-based. The procedure, abridged:
as §1

The target of data set [8] is T2, Aurora kinase A. Nature of the data set: Inhibition of autophosphorylation of N-terminal Myc tagged aurora-A at T288 in human HeLa cells after 2 hrs. It is filed as cell-based. The procedure, abridged:
as §1

In data set [9] the target is Aurora kinase A (Homo sapiens, UniProt O14965, R220K). Nature of the data set: Inhibition of autophosphorylation of aurora-A R220K mutant at T288 in human HCT116 cells after 2 hrs. It counts as cell-based, HCT-116. The gist of the method: (§2)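 Cells transfected with N-terminal Myc-tagged Aurora-A (wild type or T217E, L215R or R220K mutant, made by Quikchange mutagenesis), then exposed to a range of inhibitor concentrations for 2 h. Lysed in LDS sample buffer, sonicated, boiled, run on LDS-PAGE and blotted to nitrocellulose. Probed with anti-P-T288 (Aurora-A autophosphorylation) and anti-P-histone H3 S10 (Aurora-B substrate) antibodies. Blots quantified and IC50 fitted.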
Sequence of Aurora kinase A (Homo sapiens, UniProt O14965, R220K) (O14965 whole entry I57V/R220K): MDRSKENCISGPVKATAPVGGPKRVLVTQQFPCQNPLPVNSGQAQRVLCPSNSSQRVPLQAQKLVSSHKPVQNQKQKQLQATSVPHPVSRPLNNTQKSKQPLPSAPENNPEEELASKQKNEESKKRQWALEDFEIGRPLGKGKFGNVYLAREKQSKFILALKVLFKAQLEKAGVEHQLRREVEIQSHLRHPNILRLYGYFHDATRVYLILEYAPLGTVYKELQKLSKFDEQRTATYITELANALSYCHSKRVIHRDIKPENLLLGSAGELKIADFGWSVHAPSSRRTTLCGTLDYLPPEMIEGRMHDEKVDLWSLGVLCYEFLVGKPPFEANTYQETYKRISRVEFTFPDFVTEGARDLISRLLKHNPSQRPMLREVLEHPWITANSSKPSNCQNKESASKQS

In data set [10] the target is Aurora kinase A (Homo sapiens, UniProt O14965, L215R). Nature of the data set: Inhibition of autophosphorylation of aurora-A L215R mutant at T288 in human HCT116 cells after 2 hrs. It counts as cell-based, HCT-116. The gist of the method: as §2
Sequence of Aurora kinase A (Homo sapiens, UniProt O14965, L215R) (O14965 whole entry I57V/L215R): as the sequence (O14965 whole entry I57V/R220K) above, with L215R, K220R counted along it
Data set [11] has as its system Mus musculus. Nature of the data set: Oral bioavailability in Balb/C mouse at 5 mg/kg. It is filed as ADME, organism-based. The note with it: in vivo. The gist of the method: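 Female Balb/C mice given 5 mg/kg po or iv in 10% DMSO/5% Tween 20 in saline. Terminal cardiac-puncture plasma taken at 5, 15, 30 min and 1, 2, 4, 6, 24 h. Methanol precipitation with olomoucine internal standard. Analysis by LC/MS (ESI+ MRM).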

Data set [12] in a line: Metabolic stability in CD1 mouse liver microsomes at 10 uM after 30 mins. Conditions: read-out: Stability. It is filed as ADME, Microsome. The procedure, abridged:
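Compound at 10 μM incubated with male CD1 mouse liver microsomes (1 mg/mL protein) plus NADPH 1 mM, UDPGA 2.5 mM and MgCl2 3 mM in 10 mM PBS at 37 °C, for 0 and 30 min. Controls omit cofactors. Percent remaining measured by LC/MS.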

Data set [13] has as its target T2, Aurora kinase A. Nature of the data set: Inhibition of autophosphorylation of N-terminal Myc tagged wild type aurora-A at T288 in human HCT116 cells after 2 hrs. It is filed as cell-based, HCT-116. The gist of the method: as §2
Data set [14] can be described thus: Metabolic stability in human liver microsomes at 10 uM after 30 mins. It is filed as ADME. The note with it: read-out: Stability. The gist of the method:
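Mixed-gender pooled human liver microsomes (1 mg/mL) incubated with compound at 10 μM plus NADPH 1 mM, UDPGA 2.5 mM and MgCl2 3 mM in 10 mM PBS at 37 °C, for 0 and 30 min. Cofactor-free controls included. Percent remaining measured by LC/MS.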

In data set [15] the target is Aurora kinase A (Homo sapiens, UniProt O14965, T217E). Nature of the data set: Inhibition of autophosphorylation of aurora-A T217E mutant at T288 in human HCT116 cells after 2 hrs. It is filed as cell-based, HCT-116. The gist of the method:
as §2

The target in data set [16] is T1, Aurora kinase B. Nature of the data set: Inhibition of N-terminal Myc tagged aurora-B-mediated histone H3 phosphorylation at S10 in human HCT116 cells after 2 hrs. It counts as cell-based, HCT-116. The gist of the method:
as §2

In data set [17] the target is T2, Aurora kinase A. Nature of the data set: Inhibition of autophosphorylation of N-terminal Myc tagged aurora-A at T288 in human HCT116 cells after 2 hrs. It counts as cell-based, HCT-116. The procedure, abridged: as §1
The target in data set [18] is T2, Aurora kinase A. Nature of the data set: Inhibition of autophosphorylation of N-terminal Myc tagged aurora-A at T288 (unknown origin) after 2 hrs. The procedure, abridged:
as §1

Data set [19] is filed under the species Homo sapiens. Nature of the data set: Selectivity ratio of IC50 for aurora-B (unknown origin)-mediated histone H3 phosphorylation at S10 to IC50 for autophosphorylation of N-terminal Myc tagged aurora-A at T288 (unknown origin). The gist of the method: as §1
Data set [20] concerns the target T1, Aurora kinase B. Nature of the data set: Inhibition of N-terminal Myc tagged aurora-B (unknown origin)-mediated histone H3 phosphorylation at S10 after 2 hrs. The procedure, abridged: as §1

T1 sequence (Q96GD4 whole entry): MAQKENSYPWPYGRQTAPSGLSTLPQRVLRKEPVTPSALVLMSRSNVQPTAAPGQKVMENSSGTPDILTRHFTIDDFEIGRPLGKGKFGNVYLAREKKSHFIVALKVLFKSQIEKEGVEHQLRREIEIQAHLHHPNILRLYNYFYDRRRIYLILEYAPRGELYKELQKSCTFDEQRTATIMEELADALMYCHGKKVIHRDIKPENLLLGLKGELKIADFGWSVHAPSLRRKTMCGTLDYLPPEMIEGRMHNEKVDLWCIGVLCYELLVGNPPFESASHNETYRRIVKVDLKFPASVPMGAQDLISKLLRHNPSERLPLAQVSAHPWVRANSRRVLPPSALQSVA
Sequence of Aurora kinase A (Homo sapiens, UniProt O14965, T217E) (O14965 whole entry I57V/T217E): as the sequence (O14965 whole entry I57V/R220K) above, with T217E, K220R counted along it
Sequence of Vascular endothelial growth factor receptor 1 (Homo sapiens) (P17948 whole entry): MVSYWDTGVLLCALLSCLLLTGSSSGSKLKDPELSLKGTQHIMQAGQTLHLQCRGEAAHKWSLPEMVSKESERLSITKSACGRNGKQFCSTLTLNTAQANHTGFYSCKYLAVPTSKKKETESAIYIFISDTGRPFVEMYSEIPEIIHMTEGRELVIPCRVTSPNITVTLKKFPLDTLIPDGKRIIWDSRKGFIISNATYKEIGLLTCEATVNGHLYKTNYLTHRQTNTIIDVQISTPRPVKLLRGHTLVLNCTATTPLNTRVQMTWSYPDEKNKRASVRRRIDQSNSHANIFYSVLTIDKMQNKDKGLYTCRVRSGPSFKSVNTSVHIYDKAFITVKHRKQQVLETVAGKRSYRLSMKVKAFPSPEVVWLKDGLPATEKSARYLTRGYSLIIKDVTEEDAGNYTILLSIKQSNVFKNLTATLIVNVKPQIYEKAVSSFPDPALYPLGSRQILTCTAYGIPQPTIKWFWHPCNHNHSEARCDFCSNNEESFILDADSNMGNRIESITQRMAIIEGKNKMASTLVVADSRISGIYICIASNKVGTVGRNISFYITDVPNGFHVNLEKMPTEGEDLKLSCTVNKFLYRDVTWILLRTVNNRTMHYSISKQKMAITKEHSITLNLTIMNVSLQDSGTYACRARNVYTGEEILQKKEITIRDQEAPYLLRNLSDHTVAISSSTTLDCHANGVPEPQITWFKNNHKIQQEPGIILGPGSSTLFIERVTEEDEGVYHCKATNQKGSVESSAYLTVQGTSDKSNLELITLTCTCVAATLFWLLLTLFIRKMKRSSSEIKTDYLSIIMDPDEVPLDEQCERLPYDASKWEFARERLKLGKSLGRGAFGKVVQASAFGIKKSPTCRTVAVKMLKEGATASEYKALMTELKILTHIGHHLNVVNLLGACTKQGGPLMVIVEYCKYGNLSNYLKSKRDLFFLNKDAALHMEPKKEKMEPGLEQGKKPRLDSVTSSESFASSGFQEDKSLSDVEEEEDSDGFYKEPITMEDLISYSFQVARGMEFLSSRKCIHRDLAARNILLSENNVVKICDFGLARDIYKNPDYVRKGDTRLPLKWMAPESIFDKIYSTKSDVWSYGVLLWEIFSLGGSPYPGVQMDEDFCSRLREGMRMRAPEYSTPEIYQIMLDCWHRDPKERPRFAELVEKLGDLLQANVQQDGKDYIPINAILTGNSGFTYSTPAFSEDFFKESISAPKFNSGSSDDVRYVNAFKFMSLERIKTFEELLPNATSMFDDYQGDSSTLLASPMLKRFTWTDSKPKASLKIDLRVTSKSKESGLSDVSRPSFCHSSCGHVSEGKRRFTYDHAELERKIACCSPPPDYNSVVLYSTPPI

Regarding `Cc1nn(C)cc1-c1nc2c(N3CCC[C@H](CNS(C)(=O)=O)C3)c(Cl)cnc2[nH]1`, the IC50 stood at 8 nM in [1] and 5 nM in [2].

As for `COc1ccc(-c2[nH]c3ncc(Cl)cc3c2-c2cccc(CNS(C)(=O)=O)c2)cc1`, the IC50 in data set [1] worked out at 7100 nM; in data set [2] it was 1940 nM.

`Cc1nn(C)cc1-c1nc2ncc(Cl)c(Oc3ccc(C(=O)N4CCCC4)cc3)c2[nH]1`: the IC50 in data set [1] was determined as 1820 nM; in data set [2], 45 nM.

In the case of `Cc1nn(C)cc1-c1nc2c(Oc3ccc(C(=O)NC4CCC4)cc3)c(Cl)cnc2[nH]1`, the inhibition result in data set [3] and in data set [6] was “Active” in each case. In data set [4], the inhibition was greater than 80%. Also, the Ratio IC50 in [5] is 346.

In the case of `Cc1nn(C)cc1-c1nc2ncc(Cl)c(Oc3ccc(C(=O)Nc4ccncc4)cc3)c2[nH]1`, the IC50 in data set [1] worked out at 3450 nM; in data set [7] it was 19700 nM; in data set [8] it was 580 nM; in [2] it was 190 nM.

`Cc1nn(C)cc1-c1nc2ncc(Cl)c(Oc3ccc(C(=O)NC4CCC4)cc3)c2[nH]1`: the IC50 in data set [9] came out at 42 nM; in data set [1], 3050 nM; in data set [7] it was 24200 nM; in data set [10] it was 43 nM; in [13] it was 36 nM; in data set [8], 70 nM. The IC50 in data set [2] stood at 15 nM; in [15], 2290 nM. This compound also displayed a F in data set [11] of 14%. Also, the figures for the remaining at 0.5 h, 10 µM in data set [12] and in data set [14] were 28% and 22%, respectively.

`Cc1cc(NC(=O)c2ccc(Oc3c(Cl)cnc4nc(-c5cn(C)nc5C)[nH]c34)cc2)on1`: the IC50 is 4930 nM in data set [16], 693 nM in data set [1], 95 nM in data set [17] and 71 nM in data set [2].

`CC(=O)NC[C@@H]1CCN(c2c(Cl)cnc3nc(-c4cn(C)nc4C)[nH]c23)C1`: the results for the IC50 in data set [1] and in data set [2] were 7 nM and 9 nM, respectively.

For `Cc1nn(C)cc1-c1nc2c(N(C)Cc3ccccc3)c(Cl)cnc2[nH]1`, the IC50 in [1] was found to be 169 nM; in [2], 255 nM.

Take `Cc1nn(C)cc1-c1nc2c(Oc3ccc(C(=O)Nc4ccccc4)cc3)ccnc2[nH]1`: half-maximal inhibition in data set [2] (IC50) was put at 618 nM.

Turning to `Cc1nn(C)cc1-c1nc2c(Nc3ccc(C(=O)Nc4ccccc4)cc3)c(Cl)cnc2[nH]1`, the IC50 in [1] was determined as 4120 nM; in data set [18] it was 320 nM; in [20] it was 18600 nM; in data set [2], 75 nM. Further, the Ratio IC50 in data set [19] came to 58.

`COc1ccc(-c2[nH]c3ncc(Cl)cc3c2-c2cccc(CNC(C)=O)c2)cc1`: the results for the IC50 in [1] and in data set [2] were 1090 nM and 743 nM, respectively.

As for `CC(=O)N[C@H]1CCN(c2c(Cl)cnc3[nH]c(-c4cn(C)nc4C)nc23)C1`, the IC50 was 80 nM in [1] and 270 nM in data set [2].

Turning to `CC(=O)NCc1cccc(-c2c(-c3cnn(C)c3)[nH]c3ncc(Cl)cc23)c1`, the results for the IC50 in [1] and in data set [2] were 97 nM and 118 nM, respectively.

As for `Cc1nn(C)cc1-c1nc2c(Oc3ccc(C(=O)NCc4ccccc4)cc3)c(Cl)cnc2[nH]1`, the IC50 in [1] came out at 3910 nM; in data set [2] it was 204 nM.

As to `Cc1nn(C)cc1-c1nc2c(Oc3ccc(C(=O)Nc4cccnc4)cc3)c(Cl)cnc2[nH]1`, the IC50 is 1680 nM in [1], 19700 nM in [7], 280 nM in data set [8] and 58 nM in data set [2]. Moreover, in [5], the Ratio IC50 came out at 70.

In the case of `O=C(Nc1ccccc1)c1ccc(Oc2c(Cl)cnc3nc[nH]c23)cc1`, the midpoint of inhibition in [2], the IC50, lay at 25800 nM.

`CC(=O)N[C@@H]1CCN(c2c(Cl)cnc3[nH]c(-c4cn(C)nc4C)nc23)C1`: the IC50 is 2 nM in data set [1] and 4 nM in [2].

Regarding `Cn1cc(-c2[nH]c3ncc(Cl)cc3c2-c2cccc(CNS(C)(=O)=O)c2)cn1`, the figures for the IC50 in data set [1] and in data set [2] were 441 nM and 211 nM, respectively.

Regarding `Cc1nn(C)cc1-c1nc2ncc(Cl)c(N3CCC[C@@H](CNS(C)(=O)=O)C3)c2[nH]1`, the IC50 in data set [1] came to 17 nM; in data set [2], 7 nM.

As to `Cc1nn(C)cc1-c1nc2c(N3CCC[C@H](CN(C)S(C)(=O)=O)C3)c(Cl)cnc2[nH]1`, the IC50 in data set [1] amounted to 9 nM; in [2], 5 nM.

Take `Cc1nn(C)cc1-c1nc2c(Oc3ccc(C(=O)Nc4ccncc4)cc3)c(Cl)cnc2[nH]1`: the Ratio IC50 in [5] was determined as 34.
